Test results reported in PMC9434060 (Heliyon, 2022).

Columns and labels:
XCGL-1 [1] = assay: Inhibition of XCGL-1 hemagglutination; assay type: cell-based, Xenopus laevis; conditions: pig red blood cells; for inhibition of hemagglutination by carbohydrates: 25 nM XCGL-1; for inhibition of agglutination: 50 nM XCGL-1, millimolar concentrations
Procedure, shortened: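 Citrated fresh pig red cells, washed in 20 mM HEPES pH 7.5, 150 mM NaCl, 10 mM CaCl2, used as a 2.5% suspension in a Terasaki plate. Two set-ups: carbohydrates at various concentrations with 25 nM lectin; EDTA or galactose at millimolar concentrations with 50 nM lectin. Plates photographed after 1 h.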

His6 XCGL-1 CRD = assay: Inhibition of His6 XCGL-1 CRD hemagglutination by carbohydrates; assay type: cell-based, Xenopus laevis; conditions: pig red blood cells, 25 nM XCGL-1
His6 XCGL-1 = His6 XCGL-1 (Xenopus laevis, UniProt Q91719); assay: Inhibition of His6 XCGL-1 hemagglutination by carbohydrates; assay type: cell-based; conditions: pig red blood cells, 25 nM XCGL-1
Procedure, shortened: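 Fresh pig blood collected into sodium citrate tubes. Red cells washed in 20 mM HEPES pH 7.5, 150 mM NaCl, 10 mM CaCl2 and used as a 2.5% suspension. Incubated with 25 nM lectin plus carbohydrate at various concentrations in a Terasaki plate. Agglutination photographed after 1 h. MIC is the minimum carbohydrate concentration inhibiting agglutination.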

XCGL-1 [2] = assay: Competitive elution of XCGL-1 from lactose resin; parameters: species or system Xenopus laevis; conditions: carbohydrate 6.5 mM in binding buffer, western blot
Procedure, shortened: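 Lactose-agarose resin (250 μL) settled in a spin column and washed three times with binding buffer (20 mM HEPES pH 7.5, 150 mM NaCl, 10 mM CaCl2). Protein (250 μL, 0.1 μM) bound for 5 min, then washed three times. Elution with each carbohydrate at 6.5 mM in binding buffer; eluates analysed by western blot.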

Refolded XCGL-1 CRD = assay: Inhibition of refolded XCGL-1 CRD hemagglutination by carbohydrates; assay type: cell-based, Xenopus laevis; conditions: pig red blood cells; for inhibition of hemagglutination at 25 mM: 25 nM XCGL-1, carbohydrate 25 mM; for concentration at which inhibition of hemagglutination was observed: 25 nM XCGL-1

Sequence of His6 XCGL-1 (Q91719 18-313): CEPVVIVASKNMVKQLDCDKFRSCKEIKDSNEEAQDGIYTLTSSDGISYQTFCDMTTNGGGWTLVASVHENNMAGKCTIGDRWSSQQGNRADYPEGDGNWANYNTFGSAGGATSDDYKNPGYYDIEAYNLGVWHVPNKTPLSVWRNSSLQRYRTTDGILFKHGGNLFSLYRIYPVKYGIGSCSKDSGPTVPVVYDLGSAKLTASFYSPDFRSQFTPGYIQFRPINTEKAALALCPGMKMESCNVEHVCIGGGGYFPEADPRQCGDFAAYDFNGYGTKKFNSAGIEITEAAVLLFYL

| minimum inhibitory concentration (MIC) of hemagglutination (His6 XCGL-1 CRD) [mM] | minimum inhibitory concentration (MIC) of hemagglutination (His6 XCGL-1) [mM] | Structure (SMILES) | inhibition of hemagglutination by carbohydrates (XCGL-1 [1]) | competitive elution of XCGL-1 bound to lactose resin (XCGL-1 [2]) | also measured |
| --- | --- | --- | --- | --- | --- |
| – | – | CC(=O)N[C@@H]1[C@@H](O)[C@H](O)[C@@H](CO)O[C@H]1O [N-acetylglucosamine, N-acetyl-D-glucosamine] | could not inhibit hemagglutination | – | – |
| 2.5 | 5 | CC(=O)N[C@H]1C(O)O[C@H](CO)[C@H](O)[C@@H]1O[C@H]1O[C@H](CO)[C@H](O)[C@H](O)[C@H]1O (stereo partly drawn) [α-D-Gal-(1→3)-D-GalNAc] | – | able to elute XCGL-1 competitively | inhibition of hemagglutination at 25 mM (Refolded XCGL-1 CRD): no inhibition |
| – | – | O=C(O)CN(CCN(CC(=O)O)CC(=O)O)CC(=O)O [EDTA] | – | – | inhibition of agglutination (XCGL-1 [1]): inhibited |
| – | – | C[C@H](O)[C@@H](O)[C@@H](O)[C@H](O)C=O [fucose, L-fucose] | could not inhibit hemagglutination | – | – |
| – | – | CC(=O)N[C@H]1C(O)O[C@H](CO)[C@H](O)[C@@H]1O (stereo partly drawn) [N-acetylgalactosamine, N-acetyl-D-galactosamine] | could not inhibit hemagglutination | – | – |
| – | – | OC[C@H]1OC(O)[C@H](O)[C@@H](O)[C@@H]1O (some centres unmarked) [glucose] | could not inhibit hemagglutination | – | – |
| 10 | 15 | O=C[C@H](O)[C@@H](O)[C@@H](O)[C@H](O)CO [galactose, D-galactose] | – | able to elute XCGL-1 competitively | inhibition of agglutination (XCGL-1 [1]): inhibited; inhibition of hemagglutination at 25 mM (Refolded XCGL-1 CRD): not efficient at inhibiting hemagglutination |
| 10 | 15 | OC[C@H]1O[C@@H](O[C@H]2[C@H](O)[C@@H](O)[C@H](O)O[C@@H]2CO)[C@H](O)[C@@H](O)[C@H]1O [lactose, β-D-Gal-(1→4)-D-Glc] | – | able to elute XCGL-1 competitively | concentration at which inhibition of hemagglutination was observed (Refolded XCGL-1 CRD): > 20 mM |
| – | – | OC[C@H]1OC(O)[C@@H](O)[C@@H](O)[C@@H]1O (stereo partly drawn) [mannose, D-mannose] | could not inhibit hemagglutination | – | – |
| 10 | 15 | OC[C@H]1O[C@H](OCC2O[C@@H](O)[C@H](O)[C@@H](O)[C@@H]2O)[C@H](O)[C@@H](O)[C@H]1O (stereo partly drawn) [melibiose, α-D-Gal-(1→6)-D-Glc] | – | able to elute XCGL-1 competitively | concentration at which inhibition of hemagglutination was observed (Refolded XCGL-1 CRD): > 20 mM |
